Data taken from ChEMBL document CHEMBL4229558, “Elongation of the Hydrophobic Chain as a Molecular Switch: Discovery of Capsaicin Derivatives and Endogenous Lipids as Potent Transient Receptor Potential Vanilloid Channel 2 Antagonists” (J Med Chem, 2018).
Active and inactive are the calls of the source. No cut-off for these calls is given here.

Columns and labels:
[1] = biological target: T1, Transient receptor potential cation channel subfamily V member 2 (Rattus norvegicus, UniProt Q9WUD2); assay: Antagonist activity at recombinant rat TRPV2 expressed in HEK293 cells assessed as inhibition of LPC-induced Ca2+ levels preincubated for 5 mins followed by agonist addition by Fuo-4-AM based spectrofluorimetry; assay type: cell-based
T1 sequence (Q9WUD2 whole entry): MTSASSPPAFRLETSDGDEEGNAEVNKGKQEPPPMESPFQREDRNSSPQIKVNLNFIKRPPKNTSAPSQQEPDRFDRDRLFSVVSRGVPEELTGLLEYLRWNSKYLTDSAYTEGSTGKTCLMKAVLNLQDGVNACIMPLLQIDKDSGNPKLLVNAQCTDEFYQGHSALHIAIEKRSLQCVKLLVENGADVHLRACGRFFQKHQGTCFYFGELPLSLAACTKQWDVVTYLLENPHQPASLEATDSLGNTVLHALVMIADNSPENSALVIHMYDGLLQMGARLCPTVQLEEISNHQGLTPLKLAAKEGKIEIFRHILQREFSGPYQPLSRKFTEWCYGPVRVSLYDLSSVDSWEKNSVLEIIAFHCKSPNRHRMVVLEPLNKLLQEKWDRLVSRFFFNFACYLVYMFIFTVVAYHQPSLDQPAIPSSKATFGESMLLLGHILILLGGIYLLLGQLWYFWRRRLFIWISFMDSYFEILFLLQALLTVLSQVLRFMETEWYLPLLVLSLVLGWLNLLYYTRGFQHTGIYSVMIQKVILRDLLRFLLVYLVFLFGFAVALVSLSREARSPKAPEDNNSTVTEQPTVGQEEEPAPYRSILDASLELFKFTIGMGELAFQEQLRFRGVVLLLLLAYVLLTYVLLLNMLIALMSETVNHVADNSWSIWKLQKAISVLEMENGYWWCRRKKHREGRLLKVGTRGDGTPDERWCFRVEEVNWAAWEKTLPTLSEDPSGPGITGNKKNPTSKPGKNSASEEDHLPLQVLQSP
Outline: (§1)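 HEK-293 cells heterologously expressing rat TRPV2, fluorometric intracellular Ca2+ assay. Cells are preincubated 5 min with varying test concentrations, then challenged with LPC (3 µM) or CBD (2 µM). Inhibition of the agonist-evoked [Ca2+]i rise gives IC50 (µM).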

[2] = biological target: T1, Transient receptor potential cation channel subfamily V member 2; assay: Antagonist activity at recombinant rat TRPV2 expressed in HEK293 cells assessed as inhibition of CBD-induced Ca2+ levels preincubated for 5 mins followed by agonist addition by Fuo-4-AM based spectrofluorimetry; assay type: cell-based; outline: as §1
[3] = biological target: Transient receptor potential cation channel subfamily V member 1 (Homo sapiens, UniProt Q8NER1); assay: Agonist activity at recombinant human TRPV1 expressed in HEK293 cells assessed as induction of Ca2+ levels by Fuo-4-AM based spectrofluorimetry
[4] = biological target: T2, Transient receptor potential cation channel subfamily V member 2 (Rattus norvegicus) (UniProt Q9WUD2); assay: Non-competitive antagonist activity at recombinant rat TRPV2 expressed in HEK293 cells assessed as inhibition of LPC-induced Ca2+ levels preincubated for 5 mins followed by agonist addition by Fuo-4-AM dependent spectrofluorimetry based Schild analysis; assay type: cell-based
T2 sequence (whole entry): T1 sequence (Q9WUD2 whole entry)
Outline: (§2)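 Schild analysis in rat TRPV2-HEK-293 cells by fluorometric Ca2+ assay. Full LPC or CBD concentration–response curves are run at increasing antagonist concentrations. Each agonist concentration is expressed as percent of its effect at 2x10-4 M without antagonist.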

[5] = biological target: T2, Transient receptor potential cation channel subfamily V member 2 (Rattus norvegicus); assay: Non-competitive antagonist activity at recombinant rat TRPV2 expressed in HEK293 cells assessed as inhibition of CBD-induced Ca2+ levels preincubated for 5 mins followed by agonist addition by Fuo-4-AM dependent spectrofluorimetry based Schild analysis; assay type: cell-based; outline: as §2

Sequence of Transient receptor potential cation channel subfamily V member 1 (Q8NER1 whole entry): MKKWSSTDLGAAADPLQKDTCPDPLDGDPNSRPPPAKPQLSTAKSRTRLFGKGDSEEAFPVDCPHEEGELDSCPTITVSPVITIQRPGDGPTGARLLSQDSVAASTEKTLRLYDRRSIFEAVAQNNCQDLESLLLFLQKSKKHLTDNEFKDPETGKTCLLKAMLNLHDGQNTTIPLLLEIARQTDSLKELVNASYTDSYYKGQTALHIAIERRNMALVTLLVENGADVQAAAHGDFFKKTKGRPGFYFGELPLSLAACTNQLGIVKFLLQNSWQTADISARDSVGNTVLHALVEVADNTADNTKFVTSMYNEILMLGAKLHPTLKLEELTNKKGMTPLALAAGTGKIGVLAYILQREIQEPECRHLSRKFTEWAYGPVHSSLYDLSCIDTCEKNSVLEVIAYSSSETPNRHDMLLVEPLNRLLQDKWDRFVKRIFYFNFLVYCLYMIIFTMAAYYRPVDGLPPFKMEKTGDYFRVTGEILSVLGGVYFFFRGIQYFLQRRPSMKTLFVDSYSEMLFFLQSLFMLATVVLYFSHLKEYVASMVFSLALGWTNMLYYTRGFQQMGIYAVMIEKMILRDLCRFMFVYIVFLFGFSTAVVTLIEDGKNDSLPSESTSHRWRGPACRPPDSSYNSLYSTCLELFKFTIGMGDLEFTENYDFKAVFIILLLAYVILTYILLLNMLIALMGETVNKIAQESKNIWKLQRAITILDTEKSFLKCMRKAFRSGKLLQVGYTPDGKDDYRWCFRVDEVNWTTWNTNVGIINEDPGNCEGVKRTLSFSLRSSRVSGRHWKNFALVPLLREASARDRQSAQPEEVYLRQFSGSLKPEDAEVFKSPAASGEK

| SMILES | IC50 [1] [µM] | IC50 [2] [µM] | EC50 [3] [µM] | inhibition [4] | inhibition [5] |
| --- | --- | --- | --- | --- | --- |
| CCCCCCCCCCCCCCCCCCCC(=O)NCc1ccc(O)c(OC)c1 | 3.1 | > 10 |  |  |  |
| CCCCCC[C@@H](O)C/C=C\CCCCCCCCSCCC(=O)NCc1ccc(O)c(OC)c1 | > 10 |  |  |  |  |
| NCCOB(c1ccccc1)c1ccccc1 |  |  | 129 |  |  |
| CCCCCCCCCCCCCCCC(N)=O [PALMITAMIDE] | > 10 | > 10 |  |  |  |
| CC/C=C\C/C=C\C/C=C\C/C=C\C/C=C\CCCC(=O)NCCO | > 10 | 2.3 |  |  |  |
| CCCCCCCC/C=C\CCCCCCCC(=O)O [OLEIC ACID] | > 10 | > 10 |  |  |  |
| CCCCCCCC/C=C\CCCCCCCCCCCC(=O)NCCO | 0.74 | > 10 |  | Active |  |
| CCCCCCCC/C=C\CCCCCCCCSCCC(=O)NCc1ccc(O)c(OC)c1 | 2.5 |  |  |  |  |
| CCCCCCCCCCCCCCCCOC(=O)CSC[C@H](N)C(=O)NCc1ccc(O)c(OC)c1 | 1.4 |  |  |  |  |
| CCCCCCCCCCCCCCCC[Se]C[C@H](N)C(=O)NCc1ccc(O)c(OC)c1 | 1.2 |  |  |  |  |
| CCCCC/C=C\C/C=C\CCCCCCCC[Se]CCC(=O)NCc1ccc(O)c(OC)c1 | 1.4 | 2.3 |  |  |  |
| CCCCCCCCCCCCCCCCCCCC(N)=O | > 10 | > 10 |  |  |  |
| CCCCCCCCCCCCCCCCSCCC(=O)NCc1ccc(O)c(OC)c1 | 3.8 |  |  |  |  |
| CCCCCCCC/C=C\CCCCCCCC[Se]C[C@H](N)C(=O)NCc1ccc(O)c(OC)c1 | 1.7 | 0.98 |  | Active | Active |
| CCCCCCCCCCCCCCCCCC(N)=O [OCTADECANOIC ACID AMIDE] | > 10 | > 10 |  |  |  |
| CCCCCCCCCCCCCCCC(=O)NCCO [PALMIDROL] | > 10 | > 10 |  |  |  |
| CCCCCCCCCCCCCCCC(=O)O [PALMITIC ACID] | > 10 | > 10 |  |  |  |
| CCCCCCCCCCCCCCCC(=O)NCc1ccc(O)c(OC)c1 | > 10 | > 10 |  |  |  |
| CCCCC/C=C\C/C=C\CCCCCCCCSCCC(=O)NCc1ccc(O)c(OC)c1 | 1.4 | 2.8 |  |  |  |
| CCCCCCCC/C=C\CCCCCCCC(=O)NCc1ccc(O)c(OC)c1 [OLVANIL] | 0.16 | 1.7 |  | Active | Active |
| CCCCC/C=C\C/C=C\C/C=C\C/C=C\CCCC(=O)O [ARACHIDONIC ACID] | > 10 | > 10 |  |  |  |
| CCCCCCCCCCCCCCCCCCCC(=O)NCCO | > 10 | > 10 |  |  |  |
| CCCCC/C=C\C/C=C\CCCCCCCC(N)=O | 2.2 | 1.2 |  |  |  |
| CCCCCCCC/C=C\CCCCCCCC(N)=O [OLEAMIDE] | 2.1 | 2.1 |  |  |  |
| CCCCC/C=C\C/C=C\CCCCCCCC(=O)NCCO [LINOLEOYLETHANOLAMIDE] | 1.4 | 0.65 |  |  |  |
| CCCCCCC(=O)CC(O)CCCCCCCCC(=O)NCc1ccc(O)c(OC)c1 (configuration not stated) | > 10 | > 10 |  |  |  |

| SMILES | IC50 [1] [µM] | IC50 [2] [µM] | EC50 [3] [µM] | inhibition [4] | inhibition [5] |
| --- | --- | --- | --- | --- | --- |
| CCCCCCCCCCCCCCCCCC(=O)NCc1ccc(O)c(OC)c1 | > 10 | > 10 |  |  |  |
| CCCCCCCC/C=C\CCCCCCCC(=O)N/N=C/c1ccc(O)c(OC)c1 | 0.12 | 3 |  |  |  |
| CCCCC/C=C\C/C=C\C/C=C\C/C=C\CCCC(=O)NCCO [ANANDAMIDE] | 8.6 | 0.96 |  |  |  |
| CCCCCCCC/C=C\CCCCCCCC[Se]CCC(=O)NCc1ccc(O)c(OC)c1 | 1.8 | 3.2 |  |  |  |
| CC/C=C\C/C=C\C/C=C\C/C=C\C/C=C\C/C=C\CCC(=O)NCCO | > 10 | 1.63 |  |  |  |
| CCCCCCCCCCCCCCCCCCCC(=O)O [ARACHIDIC ACID] | > 10 | > 10 |  |  |  |
| CCCCCCCC/C=C\CCCCCCCC(=O)NCCO [OLEOYLETHANOLAMIDE] | 1.8 | 5.4 |  |  |  |
| CCCCC/C=C\C/C=C\CCCCCCCC(=O)NCc1ccc(O)c(OC)c1 | 2.6 | 2.1 |  |  |  |
| CCCCCCCC/C=C\CCCCCCCCSC[C@H](N)C(=O)NCc1ccc(O)c(OC)c1 | 1.9 |  |  |  |  |
| CCCCCCCC/C=C\CCCCCCCCCCCC(=O)O [ERUCIC ACID] | > 10 | > 10 |  |  |  |
| CCCCCCCCCCCCCCCCSC[C@H](N)C(=O)NCc1ccc(O)c(OC)c1 | 1.4 |  |  |  |  |
| CCCCCCCC/C=C\CCCCCCCCCCCC(N)=O | 0.67 | 7.1 |  |  |  |
| CCCCCCC(=O)C/C=C/CCCCCCCC(=O)NCc1ccc(O)c(OC)c1 | > 10 | 4.4 |  |  |  |
| CCCCCC[C@@H](O)C/C=C/CCCCCCCC(=O)NCc1ccc(O)c(OC)c1 | > 10 | 7.5 |  |  |  |
| CCCCC/C=C\C/C=C\CCCCCCCCCCCC(=O)O | > 10 | > 10 |  |  |  |
| CCCCC/C=C\C/C=C\CCCCCCCCCCCC(=O)NCc1ccc(O)c(OC)c1 | 0.82 | 1.8 |  |  |  |
| CCCCCCCCCCCCCCCCOC(=O)CSCCC(=O)NCc1ccc(O)c(OC)c1 | > 10 |  |  |  |  |
| CCCCCC[C@H](C/C=C\CCCCCCCC[Se]CCC(=O)NCc1ccc(O)c(OC)c1)OC(=O)Cc1ccccc1 | > 10 | 2.3 |  |  |  |
| CCCCCCCCCCCCCCCC(=O)N/N=C/c1ccc(O)c(OC)c1 | 0.28 | 6 |  |  |  |
| CCCCCCCCCCCCCCCC[Se]CCC(=O)NCc1ccc(O)c(OC)c1 | 4.3 |  |  |  |  |
| CCCCCC[C@@H](O)C/C=C\CCCCCCCC[Se]CCC(=O)NCc1ccc(O)c(OC)c1 | > 10 | 1.4 |  |  | Active |
| CCCCCCCC/C=C\CCCCCCCCCCCC(=O)NCc1ccc(O)c(OC)c1 | 0.49 | 1.5 |  |  |  |
| CCCCCC[C@H](C/C=C\CCCCCCCCSCCC(=O)NCc1ccc(O)c(OC)c1)OC(=O)Cc1ccccc1 | > 10 |  |  |  |  |
| CCCCCCCCCCCCCCCCCC(=O)NCCO [N-(2-HYDROXYETHYL)STEARAMIDE] | > 10 | > 10 |  |  |  |
| CCCCCC/C=C\CCCCCCCC(=O)NCCO | 3.5 | 1.7 |  |  |  |
